Data: PubChem BioAssay AID588777 (Broad Institute, 2011)
Activity calls are given as the source filed them.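 The calls were made as follows: active = compound whose fitted half-maximal concentration, rising or falling, is at most ten times its top tested dose; inconclusive = flat fit showing 30 to 70% decrease, or bad fit; inactive = the rest.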

biological target: Scavenger receptor class B member 1 (Mus musculus) (UniProt Q61009); assay: modulators of HDL binding to SR-BI, dose response, orthogonal assay for SR-BI HDL uptake inhibitor project, ldlA[mSR-BI] cells, Alexa488-HDL, powder samples (AID 588777); conditions: Alexa488-HDL binding fluorescence, 3 h
Sequence (Q61009 whole entry, looked up): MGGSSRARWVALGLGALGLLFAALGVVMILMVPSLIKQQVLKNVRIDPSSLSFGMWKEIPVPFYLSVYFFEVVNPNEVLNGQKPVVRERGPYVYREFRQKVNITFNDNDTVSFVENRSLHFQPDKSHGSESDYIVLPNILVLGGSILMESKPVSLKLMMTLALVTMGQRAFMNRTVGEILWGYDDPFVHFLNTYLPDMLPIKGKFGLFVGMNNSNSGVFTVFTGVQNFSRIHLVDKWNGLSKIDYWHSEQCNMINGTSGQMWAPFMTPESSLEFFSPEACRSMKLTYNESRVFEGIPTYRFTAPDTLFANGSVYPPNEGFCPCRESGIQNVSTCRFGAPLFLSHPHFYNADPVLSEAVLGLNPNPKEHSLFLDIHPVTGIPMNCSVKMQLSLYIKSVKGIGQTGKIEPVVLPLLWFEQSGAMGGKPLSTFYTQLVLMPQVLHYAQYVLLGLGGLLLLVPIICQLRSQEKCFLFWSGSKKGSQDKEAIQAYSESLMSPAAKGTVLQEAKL
Summary of the method: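 Assay system: ldlA[mSR-BI] cells expressing murine scavenger receptor SR-BI; reagent: Alexa488-labelled HDL at 10 µg/mL; timing: 3 h at 37 °C; measured by: bottom-read Alexa488 fluorescence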

Compound	AC50
Cc1cc(SC(C)C(=O)Nc2ncc(Cl)cc2Cl)nc2ccccc12 (stereo not drawn)	6.84 µM
O=C(Nc1ccc(Cl)cc1C(=O)c1ccc(Cl)cc1)c1cc(Br)ccc1NS(=O)(=O)c1ccc(Cl)cc1	21.7 µM
Cc1cc(C)n(CC(=O)NC2CCCc3c2cnn3-c2ccc(C)c(C)c2)n1 (stereo not drawn)	0.0494 µM
C[C@H]1CN([C@@H](C)CO)C(=O)c2cc(NC(=O)Cc3cn(C)c4ccccc34)ccc2O[C@H]1CN(C)S(=O)(=O)c1ccc(F)cc1	25.4 µM
Cc1cc(C(=O)C(C)OC(=O)C2=NNC(=O)CC2)c(C)n1-c1ccc(OC(F)F)cc1 (stereo not drawn)	7.45 µM
C[C@H]1CN([C@@H](C)CO)C(=O)c2cccc(NC(=O)Nc3ccccc3)c2O[C@@H]1CN(C)Cc1ccccc1	13.8 µM
CC(C)OCCCNC(=O)c1ccc(C2SCC(=O)N2Cc2ccco2)cc1 (stereo not drawn)	16.5 µM
CCOC(=O)Nc1cccc(NC(=O)c2cc(OC)cc(OC)c2)c1	2.27 µM
CCOc1ccccc1/C=C/c1onc(C)c1S(=O)(=O)N1CCC(C(=O)NC(C)(C)C)CC1	11.3 µM
Nc1ccc(C(=O)Nc2ccc(-c3nc4ccc(NC(=O)c5ccc(N)cc5)cc4[nH]3)cc2)cc1	4.55 µM
C[C@@H]1CN([C@H](C)CO)C(=O)c2cc(NC(=O)Cc3cn(C)c4ccccc34)ccc2O[C@H]1CN(C)S(=O)(=O)c1ccccc1	8.36 µM
COc1ccc(OC)c(CCNC(=O)c2ccc3c(c2)N(Cc2ccc(F)cc2)CCS3)c1	6.52 µM
N#Cc1sc2nc(C3CC3)cc(-c3ccc(Cl)cc3)c2c1N	20.1 µM
CC(OC(=O)c1cccc(NS(C)(=O)=O)c1)C(=O)Nc1ccc(N2CCOCC2)cc1 (stereo not drawn)	4.47 µM
C[C@@H]1CN([C@H](C)CO)C(=O)c2cc(NC(=O)Cc3cn(C)c4ccccc34)ccc2O[C@H]1CN(C)C(=O)Nc1ccc(F)cc1	1.93 µM
CCOc1ccc(NC(=O)CN2CCN(CC(=O)Nc3cc(OC)cc(OC)c3)CC2)cc1	0.128 µM
COc1ccc(-c2nnn(CC(=O)N(C3CCCCC3)C(C)C(=O)NC3CCCC3)n2)cc1OC (stereo not drawn)	0.422 µM
CCOC(=O)N1CCC(NC(=O)c2ccc3c(c2)N(Cc2ccc(F)cc2)CCS3)CC1	2.4 µM
CC(C)(C)NC(=O)N1CCN(c2ncccc2C(F)(F)F)CC1	7.61 µM
C[C@@H]1CN([C@H](C)CO)C(=O)c2cc(NC(=O)Cc3cn(C)c4ccccc34)ccc2O[C@H]1CN(C)S(=O)(=O)c1ccc(F)cc1	2.06 µM
COc1ccc([C@H]2CC(=O)C=C(c3cccc4c3sc3ccccc34)C2)cc1OC	2.28 µM
CCc1cc2cc3c(cc2nc1SCC(=O)OC(C)C)OCO3	1.48 µM
Cc1ccccc1NC(=O)NCC1CCN(c2ccc(S(=O)(=O)N3CCOCC3)cc2)CC1	3.98 µM

Compound	AC50
C[C@@H]1CN([C@H](C)CO)C(=O)c2cc(NC(=O)Cc3cn(C)c4ccccc34)ccc2O[C@H]1CN(C)S(=O)(=O)c1ccc(Cl)cc1	0.168 µM
Cc1cc(C)c2c(c1)NC(c1cc3c(cc1Br)OCO3)C1CC=CC21 (stereo not drawn)	8.25 µM
C[C@H]1CN([C@@H](C)CO)C(=O)c2cccc(NC(=O)Nc3ccc(F)cc3)c2O[C@@H]1CN(C)Cc1ccc(Cl)c(Cl)c1	0.533 µM
C[C@H]1CN([C@@H](C)CO)C(=O)c2cccc(NC(=O)Nc3ccccc3)c2O[C@@H]1CN(C)Cc1ccc(C(F)(F)F)cc1	19.4 µM
C[C@@H]1CN([C@@H](C)CO)C(=O)c2cc(NC(=O)Cc3cn(C)c4ccccc34)ccc2O[C@@H]1CN(C)S(=O)(=O)c1ccc(F)cc1	22.8 µM
O=C(Nc1cc(Cl)ccc1Cl)c1cc(Br)ccc1NS(=O)(=O)c1ccc(Cl)c([N+](=O)[O-])c1	4.23 µM
CCn1c(COc2c(C)cccc2C)nnc1SCC(=O)N1CCN(c2ccccc2)CC1	5.89 µM
Cc1ccc(-c2nnc(N3CCC(C)CC3)c3ccccc23)cc1C	5.54 µM
C[C@H](CO)N1C[C@H](C)[C@H](CN(C)S(=O)(=O)c2ccc(F)cc2)Oc2ccc(NC(=O)Cc3cn(C)c4ccccc34)cc2C1=O	30.9 µM
C[C@H](CO)N1C[C@H](C)[C@H](CN(C)S(=O)(=O)c2ccc(F)cc2)Oc2ccc(NS(C)(=O)=O)cc2C1=O	21 µM
COc1cccc(-c2csc(N3CCN(C(=S)Nc4cccc(Cl)c4)CC3)n2)c1	12 µM
O=C(Nc1ccc(-c2nc3ccc(NC(=O)c4ccccc4)cc3[nH]2)cc1)c1ccccc1	0.328 µM
C[C@@H]1CN([C@@H](C)CO)C(=O)c2cc(NC(=O)Cc3cn(C)c4ccccc34)ccc2O[C@H]1CN(C)S(=O)(=O)c1ccc(F)cc1	10.2 µM
CCc1sc(N2C(=O)C3C4CCC(C4=C(C)C)C3C2=O)nc1-c1ccccc1 (stereo not drawn)	0.441 µM
CC(C)NC(=O)Nc1cccc2c1O[C@H](CN(C)Cc1ccc(Cl)c(Cl)c1)[C@@H](C)CN([C@@H](C)CO)C2=O	9.96 µM
O=C(Nc1ccc(-c2nc3cc(NC(=O)c4ccccc4Cl)ccc3o2)cc1)c1ccccc1Cl	0.0819 µM
C[C@H]1CN([C@@H](C)CO)C(=O)c2cccc(NC(=O)Nc3ccccc3)c2O[C@@H]1CN(C)Cc1ccc(Cl)c(Cl)c1	1.79 µM
O=C(Nc1cccc(NC(=O)c2cc([N+](=O)[O-])ccc2Cl)n1)c1cc([N+](=O)[O-])ccc1Cl	5.11 µM
O=C(Nc1ccc(-c2nc3cc(NC(=O)c4ccc(NC(=O)c5cccc6ccccc56)cc4)ccc3[nH]2)cc1)c1ccc(NC(=O)c2cccc3ccccc23)cc1	< 0.015 µM
COC(=O)c1cn(C(=O)c2cccc3ccccc23)c2ccccc12	23 µM
C[C@@H]1CN([C@H](C)CO)C(=O)c2cc(NC(=O)Cc3cn(C)c4ccccc34)ccc2O[C@H]1CN(C)S(C)(=O)=O	25 µM
C[C@@H]1CN([C@H](C)CO)C(=O)c2cc(NC(=O)Cc3cn(C)c4ccccc34)ccc2O[C@@H]1CN(C)S(=O)(=O)c1ccc(F)cc1	21.5 µM
O=C(Nc1ccc(-c2nc3ccc(NC(=O)c4ccccc4[N+](=O)[O-])cc3[nH]2)cc1)c1ccccc1[N+](=O)[O-]	0.0549 µM

same assay, conditions: Alexa488-HDL binding fluorescence, 3 h, at 11 µM (top of the series)

Compound	activity change, either direction
C[C@H](CO)N1C[C@H](C)[C@@H](CN(C)S(=O)(=O)c2ccc(F)cc2)Oc2ccc(NC(=O)Cc3cn(C)c4ccccc34)cc2C1=O	inactive

same assay, conditions: Alexa488-HDL binding fluorescence, 3 h, at 35 µM (top of the series)

Compound	activity change, either direction
O=C(Nc1cc(C(F)(F)F)ccc1Cl)c1ccccc1NS(=O)(=O)c1ccc(Cl)cc1	inactive
CCC(=O)N1CCc2cc(-c3csc(NC(=O)c4ccco4)n3)ccc21	inactive
C[C@H]1CN([C@@H](C)CO)C(=O)c2cccc(NC(=O)Nc3ccccc3)c2O[C@@H]1CN(C)S(C)(=O)=O	inactive
C[C@H]1CN([C@@H](C)CO)C(=O)c2cc(NC(=O)Nc3ccccc3)ccc2O[C@@H]1CN(C)Cc1ccc(Cl)c(Cl)c1	inactive
O=C(Nc1cc(Cl)ccc1Cl)c1cc(Cl)ccc1NS(=O)(=O)c1ccc(Cl)c([N+](=O)[O-])c1	inactive
O=C(Nc1ccccc1)c1ccccc1NS(=O)(=O)c1ccc(Cl)cc1	inactive
O=C(Nc1ccc(-c2nc3cc(NC(=O)c4ccccc4[N+](=O)[O-])ccc3o2)cc1)c1ccccc1[N+](=O)[O-]	inactive
O=C(Nc1ccc(-c2nc3ccc(NC(=O)c4ccc(Cl)cc4)cc3[nH]2)cc1)c1ccc(Cl)cc1	inactive
C[C@H](CO)N1C[C@H](C)[C@H](CN(C)S(=O)(=O)c2ccc(F)cc2)Oc2ccc(NC(=O)CCC(F)(F)F)cc2C1=O	inactive
C[C@H]1CN([C@@H](C)CO)C(=O)c2cccc(NS(C)(=O)=O)c2O[C@@H]1CN(C)Cc1ccc(Cl)c(Cl)c1	inactive

same assay, conditions: Alexa488-HDL binding fluorescence, 3 h, at 68 µM (top of the series)

Compound	activity change, either direction
Cc1ccc2oc(-c3cccc(NC(=O)c4cc(-n5cnnc5)ccc4Cl)c3)nc2c1	inactive
